Results: ChEMBL document CHEMBL4330142, “Eupatoriopicrin Inhibits Pro-inflammatory Functions of Neutrophils via Suppression of IL-8 and TNF-alpha Production and p38 and ERK 1/2 MAP Kinases” (J Nat Prod, 2019)
Calls of active or inactive are those of the source. No cut-off for these calls is given here.

Columns and labels:
[1] = Anti-inflammatory activity in human PMN assessed as inhibition of fMLP/cytochalasin A-induced CD11b/CD18 expression by measuring CD11b/CD18 expression level at 50 uM preincubated for 30 mins followed by fMLP/cytochalasin A addition and measured after 30 mins by flow cytometry relative to control; format: functional; design: scale not given: the % may be the effect or the level left
Method in brief: (§1)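 Neutrophils preincubated with compound before stimulation with cytochalasin A combined with f-MLP; surface CD11b expression read by flow cytometry. Compounds from 10 mM DMSO stock diluted in buffer or RPMI 1640. Mean ± SEM of three experiments on neutrophils from independent donors, Dunnett's post hoc test versus stimulated control.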

[2] = system: Neutrophil; assay: Inhibition of LPS-induced delay of apoptosis in human neutrophils assessed as necrotic cells at 2.5 uM preincubated for 1 hr followed by LPS stimulation and measured after 24 hrs by Annexin V-FITC/propidium iodide staining based flow cytometry (reference value: 2.1 +/- 0.4%); format: functional; design: scale not given: the % may be the effect or the level left
[3] = system: Neutrophil; assay: Inhibition of LPS-induced delay of apoptosis in human neutrophils assessed as late apoptotic cells at 2.5 uM preincubated for 1 hr followed by LPS stimulation and measured after 24 hrs by Annexin V-FITC/propidium iodide staining based flow cytometry (reference value: 9.5 +/- 1.8%); format: functional; design: scale not given: the % may be the effect or the level left
[4] = system: Neutrophil; assay: Inhibition of LPS-induced delay of apoptosis in human neutrophils assessed as early apoptotic cells at 2.5 uM preincubated for 1 hr followed by LPS stimulation and measured after 24 hrs by Annexin V-FITC/propidium iodide staining based flow cytometry (reference value: 13 +/- 1.9%); format: functional; design: scale not given: the % may be the effect or the level left
[5] = system: Neutrophil; assay: Inhibition of LPS-stimulated TNFalpha production in human neutrophils at 2.5 uM after 24 hrs by ELISA; format: functional, cell-based
Method in brief: (§2)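 Human neutrophils were preincubated with compound, then LPS-stimulated. TNF-α in the culture medium was measured by ELISA 24 h after LPS. Three separate experiments used neutrophils from independent donors, each assayed in duplicate; mean ± SEM; Dunnett's test versus the stimulated control.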

[6] = Anti-inflammatory activity in human PMN assessed as inhibition of fMLP/cytochalasin A-induced CD11b/CD18 expression by measuring CD11b/CD18 expression level at 2.5 uM preincubated for 30 mins followed by fMLP/cytochalasin A addition and measured after 30 mins by flow cytometry relative to control; format: functional; design: scale not given: the % may be the effect or the level left; method in brief: as §1
[7] = system: Neutrophil; assay: Inhibition of LPS-stimulated IL-8 production in human neutrophils at 2.5 uM after 24 hrs by ELISA; format: functional, cell-based
[8] = system: Neutrophil; assay: Inhibition of LPS-induced delay of apoptosis in human neutrophils assessed as viable cells at 2.5 uM preincubated for 1 hr followed by LPS stimulation and measured after 24 hrs by Annexin V-FITC/propidium iodide staining based flow cytometry (reference value: 75.4 +/- 1.1%); format: functional; conditions: read-out: Activity
[9] = system: Neutrophil; assay: Inhibition of fMLP/cytochalasin A-stimulated elastase release in human neutrophils assessed as elastase level at 50 uM preincubated for 15 mins followed by fMLP/cytochalasin A stimulation and measured after 15 mins by SAAVNA substrate based spectrophotometric method (reference value: 100%); design: scale not given: the % may be the effect or the level left
[10] = system: Neutrophil; assay: Inhibition of LPS-stimulated TNFalpha production in human neutrophils at 50 uM after 24 hrs by ELISA; format: functional, cell-based; method in brief: as §2
[11] = species: Homo sapiens; assay: Anti-inflammatory activity in human PMN assessed as inhibition of fMLP/cytochalasin A-induced CD11b/CD18 expression at 2.5 uM preincubated for 30 mins followed by fMLP/cytochalasin A addition and measured after 30 mins by flow cytometry; format: functional
Method in brief: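 Freshly isolated human PMNs were preincubated with compound, then stimulated with cytochalasin A plus f-MLP. Surface CD11b was read by FACS relative to the stimulated control. Three separate experiments used neutrophils from independent donors; mean ± SEM. Compounds came from 10 mM DMSO stocks diluted in Ca2+-free HBSS/PBS pH 7.4 or RPMI 1640.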

SMILES | Activity [1] [%] | Activity [2] [%] | Activity [3] [%] | Activity [4] [%] | inhibition [5] | Activity [6] [%] | inhibition [7] | viability at 2.5 µM [8] [%] | Activity [9] [%] | inhibition [10] | inhibition [11]
CC[C@H]1OC(=O)[C@H](C)[C@@H](O[C@H]2C[C@@](C)(OC)[C@@H](O)[C@H](C)O2)[C@H](C)[C@@H](O[C@@H]2O[C@H](C)C[C@H](N(C)C)[C@H]2O)[C@](C)(OC)C[C@@H](C)C(=O)[C@H](C)[C@@H](O)[C@]1(C)O [CLARITHROMYCIN] | 31.5 | 1.1 | 13.3 | 33.7 | inactive | 67.7 | Active | 49.8 | 39 | Active | –
O=c1c(O)c(-c2ccc(O)c(O)c2)oc2cc(O)cc(O)c12 [QUERCETIN] | – | 1 | 15.4 | 27 | inactive | – | – | 58.8 | 26.6 | Active | inactive
